What was measured:
[1] = system: Human immunodeficiency virus 1; test: Antiviral activity against R5-HIV1MDR/G assessed as inhibition of p24 Gag protein in human PHA-PBMC by ELISA relative to X4-HIV1NL4-3; assay type: functional
[2] = system: Human immunodeficiency virus 1; test: Ratio of EC50 for X4-HIV1MDR/C in human PHA-PBMC to EC50 for X4-HIV1NL4-3 in human MT4 cells; assay type: functional, NL4-3
[3] = system: MT4; test: Cytotoxicity against human MT4 cells by MTT assay; assay type: functional
[4] = system: Human immunodeficiency virus 1; test: Antiviral activity against R5-HIV1MDR/MM assessed as inhibition of p24 Gag protein production in human PHA-PBMC by ELISA; assay type: functional, organism-based
Method in brief: (§1)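 PHA-stimulated PBMC (10^6 cells/ml; 10^5 cells/well) were infected with 50 TCID50 of HIV-1Ba-L or a primary multidrug-resistant isolate and cultured with drug in 10-fold serial dilutions. On day 7, supernatant p24 Gag was measured by automated chemiluminescent enzyme immunoassay. EC50 is the concentration that halves p24 relative to drug-free cultures. Triplicate assays.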

[5] = system: Human immunodeficiency virus 1; test: Ratio of EC50 for R5-HIV1MDR/MM in human PHA-PBMC to EC50 for R5-HIV1Ba-L in human PHA-PBMC; assay type: functional
[6] = system: Human immunodeficiency virus 1; test: Antiviral activity against R5-HIV1MDR/C assessed as inhibition of p24 Gag protein production in human PHA-PBMC by ELISA; assay type: functional, organism-based; method in brief: as §1
[7] = Cytotoxicity against human PHA-PBMC cells by MTT assay; assay type: cell-based
[8] = system: Human immunodeficiency virus 1; test: Antiviral activity against R5-HIV1MDR/G assessed as inhibition of p24 Gag protein production in human PHA-PBMC by ELISA; assay type: functional, organism-based; method in brief: as §1
[9] = system: Human immunodeficiency virus 1; test: Antiviral activity against X4-HIV1 NL4-3 assessed as […] in human MT4 cells by MTT assay; assay type: functional, organism-based; settings: Human immunodeficiency virus 1, NL4-3, MT4
[10] = system: Human immunodeficiency virus 1; test: Antiviral activity against HIV1 NL4-3 replication in human MT4 cells at 0.01 uM pretreated 48 hrs before infection assessed as protection at 0.01 uM by MTT assay; assay type: functional
[11] = system: CCRF-CEM; test: Metabolic stability of the compound in human CD4+ CEM cells assessed as 4'-ethynyl-2-fluoro-2'-deoxyadenosine triphosphate intracellular levels at 200 nM after 8 hrs; assay type: ADME, cell-based; settings: 0.2 µM
Method in brief: (§2)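 CEM cells (10^6 cells/ml) were loaded 6 h with 200 nM [3H]-labelled nucleoside, washed thoroughly, then cultured drug-free for 0, 2, 4, 8, 12 or 24 h. Cells were extracted in 60% methanol, and mono-, di- and triphosphates were quantified by SAX HPLC with fraction scintillation counting. Values are means of 2–3 independent experiments.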

[12] = system: CCRF-CEM; test: Metabolic stability of the compound in human CEM cells assessed as 3'-azido-2',3'-dideoxythymidine diphosphate intracellular levels at 200 nM after 24 hrs; assay type: ADME, cell-based; settings: 0.2 µM; method in brief: as §2
[13] = system: Human immunodeficiency virus 1; test: Antiviral activity against HIV1 NL4-3 replication in human MT4 cells at 0.01 uM pretreated 24 hrs before infection assessed as protection at 0.01 uM by MTT assay; assay type: functional
[14] = system: CCRF-CEM; test: Metabolic stability of the compound in human CD4+ CEM cells assessed as 4'-ethynyl-2-fluoro-2'-deoxyadenosine diphosphate intracellular levels at 200 nM after 8 hrs; assay type: ADME, cell-based; settings: 0.2 µM; method in brief: as §2
[15] = system: CCRF-CEM; test: Metabolic stability of the compound in human CD4+ CEM cells assessed as 4'-ethynyl-2-fluoro-2'-deoxyadenosine monophosphate intracellular levels at 200 nM after 8 hrs; assay type: ADME, cell-based; settings: 0.2 µM; method in brief: as §2
[16] = system: CCRF-CEM; test: Metabolic stability of the compound in human CEM cells assessed as 3'-azido-2',3'-dideoxythymidine triphosphate intracellular levels at 200 nM after 24 hrs; assay type: ADME, cell-based; settings: 0.2 µM; method in brief: as §2
[17] = system: CCRF-CEM; test: Drug uptake in human CD4+CEM cells assessed as 4'-ethynyl-2-fluoro-2'-deoxyadenosine triphosphate half life at 200 nM; assay type: ADME, cell-based; settings: 0.2 µM; method in brief: as §2
[18] = system: CCRF-CEM; test: Metabolic stability of the compound in human CEM cells assessed as 3'-azido-2',3'-dideoxythymidine monophosphate intracellular levels at 200 nM after 24 hrs; assay type: ADME, cell-based; settings: 0.2 µM; method in brief: as §2
[19] = system: CCRF-CEM; test: Drug level in human CD4+CEM cells assessed as increase in 4'-ethynyl-2-fluoro-2'-deoxyadenosine triphosphate level at 0.1 uM after 6 hrs; assay type: ADME, cell-based
Method in brief: (§3)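 CEM cells (10^6 cells/ml) were incubated 6 h with 0.1, 1 or 10 µM [3H]-labelled nucleoside, then washed. Intracellular nucleosides/nucleotides were extracted in 60% methanol and separated by SAX ion-exchange HPLC on an ammonium phosphate gradient. One-minute fractions up to 40 min were scintillation-counted, and each peak plus flanking fractions were summed. Two independent experiments were run.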

[20] = system: CCRF-CEM; test: Drug level in human CD4+CEM cells per 10^9 cells at 0.1 uM; assay type: ADME, cell-based; method in brief: as §3
[21] = system: Human immunodeficiency virus 1; test: Antiviral activity against R5-HIV1Ba-L assessed as inhibition of p24 Gag protein production in human PHA-PBMC by ELISA; assay type: functional, organism-based; settings: Human immunodeficiency virus 1, Ba-L; method in brief: as §1
[22] = system: CCRF-CEM; test: Drug uptake in human CD4+CEM cells assessed as 4'-ethynyl-2-fluoro-2'-deoxyadenosine monophosphate half life at 200 nM; assay type: ADME, cell-based; settings: 0.2 µM; method in brief: as §2
[23] = system: CCRF-CEM; test: Drug uptake in human CD4+CEM cells assessed as 4'-ethynyl-2-fluoro-2'-deoxyadenosine diphosphate half life at 200 nM; assay type: ADME, cell-based; settings: 0.2 µM; method in brief: as §2
[24] = Inhibition of human DNA polymerase alpha using calf thymus DNA as a template
Method in brief: (§4)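 Each 30-min, 37 °C reaction contained 50 mM Tris pH 8.0, 8 mM MgCl2, 60 mM KCl, 10 mM DTT, BSA, 0.3 µM [α-32P]dATP, inhibitor, and either 250 nM D21/D36 or 0.1 mg/ml activated calf thymus DNA. Enzyme was 1 unit polymerase α, 100 nM β or 2.5 nM γ. Reactions were stopped with EDTA and spotted onto DE81 filters. Incorporated dAMP was quantified by phosphorimaging to give the IC50.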

[25] = Inhibition of human DNA polymerase gamma using D21/D36 DNA as a template; method in brief: as §4
[26] = Inhibition of human DNA polymerase beta using calf thymus DNA as a template; method in brief: as §4
[27] = Inhibition of human DNA polymerase beta using D21/D36 DNA as a template; method in brief: as §4
[28] = Inhibition of human DNA polymerase gamma using calf thymus DNA as a template; method in brief: as §4
[29] = system: Human immunodeficiency virus 1; test: Antiviral activity against HIV1 NL4-3 replication in human MT4 cells at 0.01 uM pretreated 24 hrs before infection assessed as protection at 1 uM by MTT assay; assay type: functional
[30] = system: Human immunodeficiency virus 1; test: Antiviral activity against HIV1 NL4-3 replication in human MT4 cells at 0.01 uM pretreated 48 hrs before infection assessed as protection at 1 uM by MTT assay; assay type: functional
[31] = system: CCRF-CEM; test: Metabolic stability of the compound in human CD4+ CEM cells assessed as 3'-azido-2',3'-dideoxythymidine monophosphate intracellular levels at 200 nM after 8 hrs; assay type: ADME, cell-based; settings: 0.2 µM; method in brief: as §2
[32] = system: CCRF-CEM; test: Drug uptake in human CD4+CEM cells assessed as 3'-azido-2',3'-dideoxythymidine monophosphate half life at 200 nM; assay type: ADME, cell-based; settings: 0.2 µM; method in brief: as §2
[33] = system: CCRF-CEM; test: Drug uptake in human CD4+CEM cells assessed as 3'-azido-2',3'-dideoxythymidine triphosphate half life at 200 nM; assay type: ADME, cell-based; settings: 0.2 µM; method in brief: as §2
[34] = system: CCRF-CEM; test: Metabolic stability of the compound in human CD4+ CEM cells assessed as 3'-azido-2',3'-dideoxythymidine triphosphate intracellular levels at 200 nM after 8 hrs; assay type: ADME, cell-based; settings: 0.2 µM; method in brief: as §2
[35] = system: CCRF-CEM; test: Drug uptake in human CD4+CEM cells assessed as 3'-azido-2',3'-dideoxythymidine diphosphate half life at 200 nM; assay type: ADME, cell-based; settings: 0.2 µM; method in brief: as §2
[36] = system: CCRF-CEM; test: Drug level in human CD4+CEM cells assessed as increase in 3'-azido-2',3'-dideoxythymidine triphosphate level at 0.1 uM after 6 hrs; assay type: ADME, cell-based; method in brief: as §3
[37] = system: CCRF-CEM; test: Metabolic stability of the compound in human CD4+ CEM cells assessed as 3'-azido-2',3'-dideoxythymidine diphosphate intracellular levels at 200 nM after 8 hrs; assay type: ADME, cell-based; settings: 0.2 µM; method in brief: as §2

## CC(C)(C)NC(=O)[C@@H]1C[C@@H]2CCCC[C@@H]2CN1C[C@@H](O)[C@H](Cc1ccccc1)NC(=O)[C@H](CC(N)=O)NC(=O)c1ccc2ccccc2n1
[1]
  fold change (FC): 3
[2]
  fold change (FC): 4
[3]
  CC50: 26000 nM
[4]
  EC50: 220 nM
[5]
  fold change (FC): 28
[6]
  EC50: 37 nM
[7]
  CC50: 78000 nM
[8]
  EC50: 26 nM

## CC(C)CN(C[C@@H](O)[C@H](Cc1ccccc1)NC(=O)O[C@H]1CCOC1)S(=O)(=O)c1ccc(N)cc1
[1]
  fold change (FC): 10
[2]
  fold change (FC): 12
[3]
  CC50: > 100000 nM
[9]
  EC50: 24 nM
[5]
  fold change (FC): 17
[6]
  EC50: 280 nM
[7]
  CC50: > 100000 nM

## C#C[C@]1(CO)O[C@@H](n2cnc3c(N)nc(F)nc32)C[C@@H]1O
[10]
  Activity: 47%
[1]
  fold change (FC): 21
[11]
  Activity: 72%
[12]
  Activity: 23%
[13]
  Activity: 75%
[2]
  fold change (FC): 4
[3]
  CC50: 11000 nM
[14]
  Activity: 45%
[15]
  Activity: 50%
[16]
  Activity: 38%
[17]
  t1/2: 17.2 h
[18]
  Activity: 31%
[4]
  EC50: 3 nM
[19]
  Activity: 22
[20]
  Drug uptake: 1730 pmol
[9]
  EC50: 1 nM
[21]
  EC50: 0.4 nM
[5]
  fold change (FC): 8
[22]
  t1/2: 8.1 h
[23]
  t1/2: 6.7 h
[6]
  EC50: 4 nM
[7]
  CC50: 12000 nM
[8]
  EC50: 21 nM

## C#C[C@]1(COP(=O)(O)OP(=O)(O)OP(=O)(O)O)O[C@@H](n2cnc3c(N)nc(F)nc32)C[C@@H]1O
[24]
  IC50: > 100000 nM
[25]
  IC50: > 100000 nM
  Ki: 24400 nM
[26]
  IC50: > 100000 nM
[27]
  IC50: > 100000 nM
[28]
  IC50: 10000 nM

## Nc1ncnc2c1ncn2[C@H]1CC[C@@H](COP(=O)(O)OP(=O)(O)OP(=O)(O)O)O1 [DDA-TRIPHOSPHATE]
[24]
  IC50: > 100000 nM
[25]
  IC50: 2000 nM
  Ki: 4600 nM
[26]
  IC50: 200 nM
[27]
  IC50: 3000 nM
[28]
  IC50: 200 nM

## C[C@H](Cn1cnc2c(N)ncnc21)OCP(=O)(O)O [TENOFOVIR ANHYDROUS]
[1]
  fold change (FC): 3
[2]
  fold change (FC): 2
[4]
  EC50: 82 nM
[29]
  Activity: 90%
[21]
  EC50: 32 nM
[5]
  fold change (FC): 3
[30]
  Activity: 64%
[6]
  EC50: 47 nM
[7]
  CC50: 53000 nM
[8]
  EC50: 87 nM

## Cc1cn([C@H]2C[C@H](N=[N+]=[N-])[C@@H](CO)O2)c(=O)[nH]c1=O [ZIDOVUDINE]
[1]
  fold change (FC): 12
[31]
  Activity: 16%
[12]
  Activity: 11%
[2]
  fold change (FC): 12
[3]
  CC50: > 100000 nM
[32]
  t1/2: 1.4 h
[16]
  Activity: 9%
[33]
  t1/2: 2.8 h
[18]
  Activity: 10%
[4]
  EC50: 340 nM
[20]
  Drug uptake: 4349 pmol
[9]
  EC50: 33 nM
[29]
  Activity: 55%
[5]
  fold change (FC): 22
[34]
  Activity: 26%
[35]
  t1/2: 1.6 h
[30]
  Activity: 9.2%
[36]
  Activity: 2.4
[6]
  EC50: 390 nM
[7]
  CC50: > 10000 nM
[8]
  EC50: 380 nM
[37]
  Activity: 26%
